Test results taken from ChEMBL document CHEMBL1122526, “Pyridonecarboxylic acids as antibacterial agents. 4. Synthesis and antibacterial activity of 7-(3-amino-1-pyrrolidinyl)-1-ethyl-6-fluoro-1,4 -dihydro-4-oxo-1,8-naphthyridine-3-carboxylic acid and its analogues” (1984).
≈ marks a conversion by molar mass, not a printed value.

Assays:
Format in all cases: functional
Escherichia coli [1] = test: In vitro antibacterial activity against Escherichia coli NIHJ JC-2
Staphylococcus aureus [2] = test: In vitro for antibacterial activity against Staphylococcus aureus 209P JC-1
Pseudomonas aeruginosa [3] = test: in vitro antibacterial activity against Pseudomonas aeruginosa Tsuchijima
Pseudomonas aeruginosa [4] = test: Compound was evaluated in vivo for oral antibacterial activity against Pseudomonas aeruginosa 12 at a dose of 4E3
Method in brief: (§1)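 Mice were given a systemic infection and then treated by the oral route. Challenge doses in cells per mouse were 5 × 10^8 for S. aureus 50774, 9 × 10^6 for E. coli P-5101 and 4 × 10^3 for P. aeruginosa 12. The protective dose is given in mg/kg.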

Escherichia coli [5] = test: Compound was evaluated in vivo for oral antibacterial activity against Escherichia coli P-5101 at a dose of 9E6; method in brief: as §1
Staphylococcus aureus [6] = test: Compound was evaluated in vivo for oral antibacterial activity against Staphylococcus aureus 50774 at a dose of 5E8; method in brief: as §1
Pseudomonas aeruginosa [7] = test: Compound was evaluated in vivo for oral antibacterial activity iagainst Pseudomonas aeruginosa 12 at a dose of 4E3; method in brief: as §1

Structure (SMILES) | MIC (Escherichia coli [1]) [µg/mL] | MIC (Staphylococcus aureus [2]) [µg/mL] | MIC (Pseudomonas aeruginosa [3]) [µg/mL] | ED50 (Pseudomonas aeruginosa [4]) [mg/kg] | ED50 (Escherichia coli [5]) [mg/kg] | ED50 (Staphylococcus aureus [6]) [mg/kg] | ED50 (Pseudomonas aeruginosa [7]) [mg/kg]
CCOC1CN(c2nc3c(cc2F)c(=O)c(C(=O)O)cn3CC)C1 | 3.13 (≈ 9.33 µM) | 0.78 (≈ 2.33 µM) | 25 (≈ 74.6 µM) |  |  |  | 
CCn1cc(C(=O)O)c(=O)c2cc(F)c(N3CCC(N(C)C)C3)nc21 (centres undefined) | 0.78 (≈ 2.24 µM) | 1.56 (≈ 4.48 µM) | 6.25 (≈ 17.9 µM) |  |  |  | 
CCn1cc(C(=O)O)c(=O)c2cc(F)c(N3CCC(NC(C)=O)C3)nc21 (centres undefined) | 6.25 (≈ 17.2 µM) | 0.78 (≈ 2.15 µM) | 6.25 (≈ 17.2 µM) |  |  |  | 
C=Cn1cc(C(=O)O)c(=O)c2cc(F)c(N3CC(N)C3)nc21 | 0.1 (≈ 0.329 µM) | 1.56 (≈ 5.13 µM) | 0.39 (≈ 1.28 µM) |  |  |  | 
C=Cn1cc(C(=O)O)c(=O)c2cc(F)c(N3CCC(N)C3)nc21 (centres undefined) | 0.025 (≈ 0.0785 µM) | 0.2 (≈ 0.628 µM) | 0.2 (≈ 0.628 µM) | 1.6 | 0.72 | 1.6 | 
CC(=O)N(C)C1CCN(c2nc3c(cc2F)c(=O)c(C(=O)O)cn3CCF)C1 (centres undefined) | 1.56 (≈ 3.96 µM) | 0.39 (≈ 0.989 µM) | 25 (≈ 63.4 µM) |  |  |  | 
CCn1cc(C(=O)O)c(=O)c2cc(F)c(N3CCC(N)CC3)nc21 | 0.2 (≈ 0.598 µM) | 0.2 (≈ 0.598 µM) | 1.56 (≈ 4.67 µM) |  | 6.3 | > 25 | 16.2
CCn1cc(C(=O)O)c(=O)c2cc(F)c(N3CC(OC)C3)nc21 | 3.13 (≈ 9.74 µM) | 0.78 (≈ 2.43 µM) | 6.25 (≈ 19.5 µM) |  |  |  | 
NC1CCN(c2nc3c(cc2F)c(=O)c(C(=O)O)cn3CCF)C1 (centres undefined) | 0.1 (≈ 0.296 µM) | 0.39 (≈ 1.15 µM) | 0.39 (≈ 1.15 µM) | 6.3 | 2.8 | 4.6 | 
CCn1cc(C(=O)O)c(=O)c2cc(F)c(N3CCC(N(C)C(C)=O)C3)nc21 (centres undefined) | 6.25 (≈ 16.6 µM) | 0.78 (≈ 2.07 µM) | 25 (≈ 66.4 µM) |  |  |  | 
CCn1cc(C(=O)O)c(=O)c2cc(F)c(N3CCC(NN)C3)nc21 (centres undefined) | 1.56 (≈ 4.65 µM) | 0.39 (≈ 1.16 µM) | 12.5 (≈ 37.3 µM) |  |  |  | 
CCn1cc(C(=O)O)c(=O)c2cc(F)c(N3CC(O)C3)nc21 | 0.78 (≈ 2.54 µM) | 0.78 (≈ 2.54 µM) | 3.13 (≈ 10.2 µM) |  |  |  | 
CCn1cc(C(=O)O)c(=O)c2cc(F)c(N3CC(N)C(O)C3)nc21 (centres undefined) | 1.56 (≈ 4.64 µM) | 1.56 (≈ 4.64 µM) | 3.13 (≈ 9.31 µM) |  |  |  | 
CCn1cc(C(=O)O)c(=O)c2cc(F)c(N3CCC(N)C3)nc21 (centres undefined) [ESAFLOXACIN] | 0.1 (≈ 0.312 µM) | 0.2 (≈ 0.624 µM) | 0.39 (≈ 1.22 µM) | 3.7 | 1.7 | 3 | 
CCn1cc(C(=O)O)c(=O)c2cc(F)c(N3CCC(NC(N)=O)C3)nc21 (centres undefined) | 3.13 (≈ 8.61 µM) | 6.25 (≈ 17.2 µM) | 25 (≈ 68.8 µM) |  |  |  | 
C=Cn1cc(C(=O)O)c(=O)c2cc(F)c(N3CCC(NC(C)=O)C3)nc21 (centres undefined) | 0.78 (≈ 2.16 µM) | 1.56 (≈ 4.33 µM) | 12.5 (≈ 34.7 µM) |  |  |  | 
CC(=O)NC1CCN(c2nc3c(cc2F)c(=O)c(C(=O)O)cn3CCF)C1 (centres undefined) | 1.56 (≈ 4.1 µM) | 1.56 (≈ 4.1 µM) | 25 (≈ 65.7 µM) |  |  |  | 
CCn1cc(C(=O)O)c(=O)c2cc(F)c(N3CCNCC3)nc21 [ENOXACIN] | 0.2 (≈ 0.624 µM) | 0.78 (≈ 2.44 µM) | 0.78 (≈ 2.44 µM) | 9 | 1.8 | 10 | 
CNC1CCN(c2nc3c(cc2F)c(=O)c(C(=O)O)cn3CCF)C1 (centres undefined) | 0.2 (≈ 0.568 µM) | 0.78 (≈ 2.21 µM) | 0.78 (≈ 2.21 µM) | 19.3 | 2.8 | 15 | 
CCn1cc(C(=O)O)c(=O)c2cc(F)c(N3CC(N4CCOCC4)C3)nc21 | 6.25 (≈ 16.6 µM) | 1.56 (≈ 4.14 µM) | 50 (≈ 133 µM) |  |  |  | 
CCn1cc(C(=O)O)c(=O)c2cc(F)c(N3CCCC(C(N)=O)C3)nc21 (centres undefined) | 12.5 (≈ 34.5 µM) | 6.25 (≈ 17.2 µM) | 50 (≈ 138 µM) |  |  |  | 
CCCNC1CCN(c2nc3c(cc2F)c(=O)c(C(=O)O)cn3CC)C1 (centres undefined) | 6.25 (≈ 17.2 µM) | 25 (≈ 69 µM) | > 100 |  |  |  | 

Structure (SMILES) | MIC (Escherichia coli [1]) [µg/mL] | MIC (Staphylococcus aureus [2]) [µg/mL] | MIC (Pseudomonas aeruginosa [3]) [µg/mL] | ED50 (Pseudomonas aeruginosa [4]) [mg/kg] | ED50 (Escherichia coli [5]) [mg/kg] | ED50 (Staphylococcus aureus [6]) [mg/kg] | ED50 (Pseudomonas aeruginosa [7]) [mg/kg]
C=Cn1cc(C(=O)O)c(=O)c2cc(F)c(N3CCC(N(C)C)C3)nc21 (centres undefined) | 0.39 (≈ 1.13 µM) | 3.13 (≈ 9.04 µM) | 3.13 (≈ 9.04 µM) |  |  |  | 
CCn1cc(C(=O)O)c(=O)c2cc(F)c(N3CCC(CN)CC3)nc21 | 1.56 (≈ 4.48 µM) | 0.39 (≈ 1.12 µM) | 12.5 (≈ 35.9 µM) |  |  |  | 
CCn1cc(C(=O)O)c(=O)c2cc(F)c(N3CCC(NC(=O)C(F)(F)F)C3)nc21 (centres undefined) | 1.56 (≈ 3.75 µM) | 0.78 (≈ 1.87 µM) | 6.25 (≈ 15 µM) |  |  |  | 
CCn1cc(C(=O)O)c(=O)c2cc(F)c(N3CCC(O)C3)nc21 (centres undefined) | 0.78 (≈ 2.43 µM) | 0.39 (≈ 1.21 µM) | 0.78 (≈ 2.43 µM) | 42 | 6.8 | 5.5 | 
CCNC1CCN(c2nc3c(cc2F)c(=O)c(C(=O)O)cn3CC)C1 (centres undefined) | 0.78 (≈ 2.24 µM) | 0.78 (≈ 2.24 µM) | 3.13 (≈ 8.98 µM) |  |  |  | 
CCn1cc(C(=O)O)c(=O)c2cc(F)c(N3CCC(NC)C3)nc21 (centres undefined) | 0.2 (≈ 0.598 µM) | 0.39 (≈ 1.17 µM) | 1.56 (≈ 4.67 µM) | 6.5 | 1.4 | 4.8 | 
CN(C)C1CCN(c2nc3c(cc2F)c(=O)c(C(=O)O)cn3CCF)C1 (centres undefined) | 0.2 (≈ 0.546 µM) | 0.78 (≈ 2.13 µM) | 6.25 (≈ 17.1 µM) |  |  |  | 
CCn1cc(C(=O)O)c(=O)c2cc(F)c(N3CCCC(O)C3)nc21 (centres undefined) | 3.13 (≈ 9.33 µM) | 1.56 (≈ 4.65 µM) | 25 (≈ 74.6 µM) |  |  |  | 
CCn1cc(C(=O)O)c(=O)c2cc(F)c(N3CCC(NC=O)C3)nc21 (centres undefined) | 0.78 (≈ 2.24 µM) | 0.78 (≈ 2.24 µM) | 3.13 (≈ 8.99 µM) |  |  |  | 
C=Cn1cc(C(=O)O)c(=O)c2cc(F)c(N3CCC(NCC(F)(F)F)C3)nc21 (centres undefined) | 6.25 (≈ 15.6 µM) | 1.56 (≈ 3.9 µM) | 100 (≈ 250 µM) |  |  |  | 
C=Cn1cc(C(=O)O)c(=O)c2cc(F)c(N3CCC(NC)C3)nc21 (centres undefined) | 0.1 (≈ 0.301 µM) | 0.78 (≈ 2.35 µM) | 0.78 (≈ 2.35 µM) | 3.7 | 2 | 1.6 | 
CCn1cc(C(=O)O)c(=O)c2cc(F)c(N3CCC(O)CC3)nc21 | 3.13 (≈ 9.33 µM) | 0.78 (≈ 2.33 µM) | 6.25 (≈ 18.6 µM) |  |  |  | 
CCn1cc(C(=O)O)c(=O)c2cc(F)c(N3CCC(Cl)C3)nc21 (centres undefined) | 0.39 (≈ 1.15 µM) | 0.2 (≈ 0.589 µM) | 12.5 (≈ 36.8 µM) |  |  |  | 
C=Cn1cc(C(=O)O)c(=O)c2cc(F)c(N3CCC(NC=O)C3)nc21 (centres undefined) | 0.39 (≈ 1.13 µM) | 0.78 (≈ 2.25 µM) | 3.13 (≈ 9.04 µM) |  |  |  | 
CCn1cc(C(=O)O)c(=O)c2cc(F)c(N3CCCC(N)C3)nc21 (centres undefined) | 0.78 (≈ 2.33 µM) | 0.78 (≈ 2.33 µM) | 6.25 (≈ 18.7 µM) |  |  |  | 
CCn1cc(C(=O)O)c(=O)c2cc(F)c(N3CCC(NCC(F)(F)F)C3)nc21 (centres undefined) | 1.56 (≈ 3.88 µM) | 0.78 (≈ 1.94 µM) | 50 (≈ 124 µM) |  |  |  | 
CCn1cc(C(=O)O)c(=O)c2cc(F)c(N3CCC(OC=O)C3)nc21 (centres undefined) | 1.56 (≈ 4.47 µM) | 0.39 (≈ 1.12 µM) | 3.13 (≈ 8.96 µM) |  |  |  | 
CCn1cc(C(=O)O)c(=O)c2cc(F)c(N3CCC(NC(=O)c4ccccc4)CC3)nc21 | 12.5 (≈ 28.5 µM) | 1.56 (≈ 3.56 µM) | > 100 |  |  |  | 
CCn1cc(C(=O)O)c(=O)c2cc(F)c(N3CCC(CNC(C)=O)CC3)nc21 | 1.56 (≈ 4 µM) | 0.78 (≈ 2 µM) | 25 (≈ 64 µM) |  |  |  | 
CCn1cc(C(=O)O)c(=O)c2cc(F)c(N3CC(N)C3)nc21 | 0.1 (≈ 0.326 µM) | 0.78 (≈ 2.55 µM) | 0.78 (≈ 2.55 µM) | 12.5 | 4.1 | 8.8 | 
C=Cn1cc(C(=O)O)c(=O)c2cc(F)c(N3CCC(N(C)C(C)=O)C3)nc21 (centres undefined) | 3.13 (≈ 8.36 µM) | 1.56 (≈ 4.17 µM) | 25 (≈ 66.8 µM) |  |  |  | 
